Measured values taken from ChEMBL document CHEMBL1131069 (J Med Chem, 1998).
pIC50: −log10 of the molar value. Activity calls are given as the source filed them. The rule behind the calls is not given here.

Assays:
Mus musculus [1] = test: Anticonvulsant activity determined at 4 hours after the administration of compound using MES test.(++= signify activity at 100 mg/kg); assay type: functional, organism-based; design: dose 100 mg/kg
Procedure, shortened: (§1)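 Male CF-1 albino mice (18-25 g) dosed intraperitoneally at 30, 100 or 300 mg/kg. Protection against maximal electroshock-induced seizures was scored 30 min or 4 h after dosing.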

Rattus norvegicus [2] = test: Anticonvulsant activity was determined in rats at a dose of 30 mg/kg after 1 hour by MES test. (++ denotes activity in 25-50% of administered animals).; assay type: functional, organism-based; design: dose 30 mg/kg
Rattus norvegicus [3] = test: Anticonvulsant activity was determined in rats at a dose of 30 mg/kg after 2 hour by MES test. (+ denotes activity in 0-25% of administered animals).; assay type: functional, organism-based; design: dose 30 mg/kg
Rattus norvegicus [4] = test: Anticonvulsant activity was determined in rats at a dose of 30 mg/kg after 4 hour by MES test. (+ denotes activity in 0-25% of administered animals).; assay type: functional, organism-based; design: dose 30 mg/kg
[5] = Apparent IC50 value by [3H]batrachotoxinin-A-20-alpha-benzoate-binding test performed in rat brain synaptosomes; assay type: subcellular
Procedure, shortened: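 Rat brain synaptosomes, about 400 µg protein per assay, incubated 2 h at 37 °C, pH 7.4, in choline chloride/HEPES/glucose/KCl medium with 10 nM [³H]batrachotoxinin-A-20α-benzoate and scorpion venom. Stopped with cold-free choline chloride/HEPES/CaCl₂/MgSO₄ washes, filtered on GF/B, bound radioactivity counted. Protein by Bradford. Apparent IC50 from quadruplicate measurements, mean ± SD.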

[6] = Neurotoxicity determined at 30 minutes after the administration of compound by rotarod test.(- denotes activity at 300 mg/kg); assay type: toxicity, organism-based; design: dose 300 mg/kg; details: mouse, in vivo, 0.5 h
Procedure, shortened: (§2)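 Male CF-1 mice dosed ip at 30, 100 or 300 mg/kg and tested 30 min or 4 h later on a 1-in. knurled rod turning at 6 rpm. A deficit was failure to stay on the rod for 1 min in each of three trials. Coding: ++ 100, + 300 mg/kg; - means none at 300 mg/kg.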

[7] = Neurotoxicity determined at 4 hours after the administration of compound by rotarod test(- denotes activity at 300 mg/kg); assay type: toxicity, organism-based; design: dose 300 mg/kg; details: mouse, in vivo; procedure, shortened: as §2
[8] = Toxicity was determined in rats at a dose of 30 mg/kg after 4 hour (- denotes no activity in administered animals).; assay type: organism-based; design: dose 30 mg/kg; details: rat, in vivo
Procedure, shortened: (§3)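 Male Sprague-Dawley rats given a single oral dose of 30 mg/kg and assessed for toxicity 4 h after dosing, with at least four animals per time point. Score is the fraction of animals affected (+ 0-25%); - means no toxicity.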

Rattus norvegicus [9] = test: Anticonvulsant ED50 activity by MES test in rats dosed orally; assay type: functional; details: po
Procedure, shortened: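 Male Sprague-Dawley rats (100-150 g) dosed orally. ED50 is the dose protecting 50% of animals against maximal electroshock-induced seizures. […]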

Mus musculus [10] = test: Anticonvulsant activity determined at 30 minutes after the administration of compound using MES test. (+++ = activity at 30 mg/kg); assay type: functional, organism-based; design: dose 30 mg/kg; procedure, shortened: as §1
Mus musculus [11] = test: Anticonvulsant activity determined at 30 minutes after the administration of compound using sc Ptz test. (+++ = activity at 30 mg/kg); assay type: functional, organism-based; design: dose 30 mg/kg
Procedure, shortened: (§4)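 Male CF-1 mice (18-25 g) dosed ip at 30, 100 or 300 mg/kg. Pentylenetetrazol in 0.9% NaCl was injected sc at 0.01 mL/g. Tests were run 30 min or 4 h after dosing.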

Mus musculus [12] = test: Anticonvulsant activity determined at 4 hours after the administration of compound using sc Ptz test. (- denotes activity at 300 mg/kg); assay type: functional, organism-based; design: dose 300 mg/kg; procedure, shortened: as §4
Rattus norvegicus [13] = test: Anticonvulsant activity was determined in rats at a dose of 30 mg/kg after 1 hour by MES test. (++++ denotes activity in 75-100% of administered animals); assay type: functional, organism-based; design: dose 30 mg/kg
Rattus norvegicus [14] = test: Anticonvulsant activity was determined in rats at a dose of 30 mg/kg after 2 hour by MES test. (++++ denotes activity in 75-100% of administered animals); assay type: functional, organism-based; design: dose 30 mg/kg
Rattus norvegicus [15] = test: Anticonvulsant activity was determined in rats at a dose of 30 mg/kg after 30 minutes by MES test. (++++ denotes activity in 75-100% of administered animals); assay type: functional, organism-based; design: dose 30 mg/kg
Rattus norvegicus [16] = test: Anticonvulsant activity was determined in rats at a dose of 30 mg/kg after 4 hour by MES test. (++ denotes activity in 25-50% of administered animals).; assay type: functional, organism-based; design: dose 30 mg/kg
Rattus norvegicus [17] = test: Anticonvulsant activity was determined in rats at a dose of 30 mg/kg after 15 minutes by MES test. (++++ denotes activity in 75-100% of administered animals); assay type: functional, organism-based; design: dose 30 mg/kg
Rattus norvegicus [18] = test: (§5) Toxicity was determined in rats at a dose of 30 mg/kg after 4 hour. (- denotes no activity in administered animals).; assay type: functional, organism-based; design: dose 30 mg/kg; procedure, shortened: as §3
[19] = Neurotoxicity determined at 30 minutes after the administration of compound by rotarod test.(++= signify activity at 100 mg/kg); assay type: toxicity, organism-based; design: dose 100 mg/kg; details: mouse, in vivo, 0.5 h; procedure, shortened: as §2
[20] = Neurotoxicity determined at 4 hours after the administration of compound by rotarod test (++= signify activity at 100 mg/kg); assay type: toxicity, organism-based; design: dose 100 mg/kg; details: mouse, in vivo; procedure, shortened: as §2
Mus musculus [21] = test: Anticonvulsant activity determined at 4 hours after the administration of compound using MES test.(+ = signify activity at 300 mg/kg); assay type: functional, organism-based; design: dose 300 mg/kg; procedure, shortened: as §1
Mus musculus [22] = test: Anticonvulsant activity determined at 30 minutes after the administration of compound using MES test.(++= signify activity at 100 mg/kg); assay type: functional, organism-based; design: dose 100 mg/kg; procedure, shortened: as §1
Mus musculus [23] = test: Anticonvulsant activity determined at 4 hours after the administration of compound using MES test. (++= signify activity at 100 mg/kg); assay type: functional, organism-based; design: dose 100 mg/kg; procedure, shortened: as §1
[24] = Neurotoxicity determined at 30 minutes after the administration of compound by rotarod test. (+ = signify activity at 300 mg/kg); assay type: toxicity, organism-based; design: dose 300 mg/kg; details: mouse, in vivo, 0.5 h; procedure, shortened: as §2
[25] = Neurotoxicity determined at 4 hours after the administration of compound by rotarod test (- denotes activity at 300 mg/kg); assay type: toxicity, organism-based; design: dose 300 mg/kg; details: mouse, in vivo; procedure, shortened: as §2
[26] = as §5; assay type: organism-based; design: dose 30 mg/kg; details: rat, in vivo; procedure, shortened: as §3

Structure (SMILES) | Activity (Mus musculus [1]) | Activity (Rattus norvegicus [2]) | Activity (Rattus norvegicus [3]) | pIC50 [5] | Activity [6] | Activity [7] | ED50 (Rattus norvegicus [9]) | Activity (Rattus norvegicus [17]) | other results
Cc1cccc(C)c1NC(=O)c1ccc(O)cc1 | activity in 0-25% of administered animals | activity in 0-25% of administered animals | activity in 0-25% of administered animals | 6.46 | activity in 0-25% of administered animals | activity in 0-25% of administered animals | 284 µmol/kg |  | Activity (Rattus norvegicus [4]): activity in 0-25% of administered animals; Activity [8]: activity in 0-25% of administered animals
Cc1cccc(C)c1N1C(=O)c2ccc(N)cc2C1=O | Active |  |  | 6.96 |  |  | 25.3 µmol/kg | Active | Activity (Mus musculus [10]): Active; Activity (Mus musculus [11]): Active; Activity (Mus musculus [12]): inactive; Activity (Rattus norvegicus [13]): Active; Activity (Rattus norvegicus [14]): Active; Activity (Rattus norvegicus [15]): Active; Activity (Rattus norvegicus [16]): Weak activity; Activity (Rattus norvegicus [18]): Not toxic; Activity [19]: Active; Activity [20]: Active
Cc1ccc(N)c(C)c1N1C(=O)c2ccccc2C1=O |  |  |  |  |  |  |  |  | Activity (Mus musculus [21]): signifies activity at 300 mg/kg
Cc1cccc(C)c1N1C(=O)c2ccccc2C1=O |  | activity in 0-25% of administered animals | activity in 0-25% of administered animals | 3.79 | activity in 0-25% of administered animals | activity in 0-25% of administered animals | 231 µmol/kg |  | Activity (Mus musculus [22]): activity in 0-25% of administered animals
Cc1cccc(C)c1NC(=O)c1ccc([N+](=O)[O-])cc1 |  |  |  | 6.60 |  |  | 52.3 µmol/kg | ++ | Activity (Mus musculus [23]): Activity at 300 mg/kg; Activity [24]: Activity at 300 mg/kg; Activity [25]: Activity at 300 mg/kg; Activity [26]: Activity at 300 mg/kg
